Active and inactive are the calls of the source. The rule behind the calls is not given here.
Legend:
[1] = system: Cortical neurone; assay: Cytotoxicity against Sprague-Dawley rat primary cortical neurons assessed as cell death at 100 uM after 24 hrs by MAP2 immunostaining; type: cell-based
Summary of the method: (§1)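 Neurons from 1-day-old pups were plated at 1 × 10^6 cells/well on poly-D-lysine in DMEM with 10% horse serum, 25 mM glucose, 10 mM HEPES, 2 mM glutamine and antibiotics. Day 3–4 cultures were treated 24 h (vehicle 0.1% DMSO), fixed in 4% paraformaldehyde, blocked (0.1% Triton X-100, 1% BSA), stained with MAP-2 1:50 overnight at 4 °C plus rhodamine secondary, and imaged by fluorescence microscopy (40X).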

[2] = system: Cortical neurone; assay: Induction of IDE levels in Sprague-Dawley rat primary cortical neurons after 24 hrs by immunoblot analysis; type: functional, cell-based
Summary of the method: (§2)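 Cortical neurons from neonatal Sprague-Dawley rats treated 24 h at 0, 5, 20, 100 μM or 0, 1, 5, 10 μM, with DMSO control. Lysates were immunoblotted on 10% Tris–HCl gels with IDE or NEP antibody (1:1000, 4 °C overnight), nitrocellulose transfer, HRP detection. Intensities normalized to actin; mean ± S.D. of three independent experiments, Student's t-test.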

[3] = system: Cortical neurone; assay: Reduction of BACE1 expression in Sprague-Dawley rat primary cortical neurons after 24 hrs by immunoblot analysis; type: functional, cell-based
Summary of the method: (§3)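 Primary cortical neurons (1-day-old Sprague-Dawley pups, 3–4 day cultures) treated 24 h at 0–100 μM or 0–10 μM, with DMSO control. Lysed in RIPA, protein quantified by BCA, equal amounts run on 10% Tris–HCl gels, nitrocellulose transfer. BACE1 and ADAM10 antibodies each 1:1000 overnight at 4 °C, HRP secondary, chemiluminescence. Mature ADAM10 is the ~60 kDa band. Bands normalized to actin; mean ± S.D., n=3, Student's t-test.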

[4] = system: Cortical neurone; assay: Induction of matured ADAM10 level in Sprague-Dawley rat primary cortical neurons after 24 hrs by immunoblot analysis; type: functional, cell-based; summary of the method: as §3
[5] = system: Cortical neurone; assay: Induction of IDE levels in Sprague-Dawley rat Alzheimer's disease model primary cortical neurons after 24 hrs by immunoblot analysis; type: functional, cell-based
[6] = system: Cortical neurone; assay: Cytotoxicity against Sprague-Dawley rat primary cortical neurons assessed as cell morphology at 100 uM after 24 hrs by MAP2 immunostaining; type: cell-based; summary of the method: as §1
[7] = system: Cortical neurone; assay: Induction of ADAM10 activation in Sprague-Dawley rat primary cortical neurons after 24 hrs by immunoblot analysis; type: functional, cell-based; summary of the method: as §3
[8] = system: ADAM10 (alpha-secretase) (Rattus norvegicus); assay: Increase in alpha-secretase activity in Sprague-Dawley rat primary cortical neurons assessed as increase in sAPPalpha level by immunoblot analysis; conditions: Cerebral cortex neuron
[9] = system: ADAM10 (alpha-secretase) (Rattus norvegicus); assay: Increase in alpha-secretase activity in Sprague-Dawley rat primary cortical neurons assessed as increase in C83 level by immunoblot analysis; conditions: Cerebral cortex neuron
[10] = system: Cortical neurone; assay: Cytotoxicity against Sprague-Dawley rat primary cortical neurons assessed as cell morphology at 10 uM after 24 hrs by MAP2 immunostaining; type: cell-based
Summary of the method: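 Cortical neurons from 1-day-old Sprague-Dawley pups, plated on poly-D-lysine at 1 × 10^6 cells/well in DMEM with 10% horse serum, used at 3–4 days in culture. Treated 24 h alongside DMSO control (0.01% or 0.1%). Fixed in 4% paraformaldehyde, blocked with Triton X-100/BSA, MAP-2 (1:50) overnight at 4 °C, rhodamine secondary, imaged by fluorescence microscopy at 40X.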

[11] = system: Cortical neurone; assay: Induction of NEP levels in Sprague-Dawley rat primary cortical neurons at 5 uM after 24 hrs by immunoblot analysis; type: functional, cell-based; summary of the method: as §2
[12] = system: Cortical neurone; assay: Induction of IDE levels in Sprague-Dawley rat primary cortical neurons at 5 to 100 uM after 24 hrs by immunoblot analysis; type: functional, cell-based; conditions: 1 to 10 uM, in the assay text read “1 to 10 uM” for “5 to 100 uM”; summary of the method: as §2

Row | Compound | Activity [1] | Activity [2] | Activity [3] | Activity [4] | Activity [5] | Activity [6] | Activity [7] | Activity [8] | Activity [9] | Activity [10] | Activity [11] | Activity [12]
1 | CC1=C(C)C(=O)O[C@@H]([C@](C)(O)[C@H]2CC[C@H]3[C@@H]4[C@@H]5O[C@@H]5[C@@]5(O)CC=CC(=O)[C@]5(C)[C@H]4CC[C@]23C)C1 [WITHANOLIDE A] | Non-toxic | Dose-dependent effect | Dose-dependent effect | Dose-dependent effect | Active | Non-toxic | Dose-dependent effect | Active | Active | – | – | –
2 | C[C@H]1[C@H](C)CC[C@]2(C(=O)O)CC[C@]3(C)C(=CC[C@@H]4[C@@]5(C)C[C@@H](O)[C@H](O)[C@@](C)(CO)[C@@H]5CC[C@]43C)[C@H]12 [ASIATIC ACID] | – | – | Dose-dependent effect | Dose-dependent effect | – | – | Dose-dependent effect | – | – | Non-toxic | Active | inactive
